Sampled rows, rich in hits. Any-hit rate of the full collection: about 2.2%.
Hck Nef HTS: human Hck-Nef kinase inhibition | inhibition, % at 20 µM | Recombinant Hck-YEEI plus Nef, Z-Lyte FRET kinase assay | AID 463187 | P08631 | 220,000 compounds, 0.68% hits;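 active means Hck-Nef kinase inhibition above about 50%, limit read from the data; inactive means inhibition below that limit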;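 further: 0% = DMSO with Hck plus Nef and 100% = Hck alone without Nef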
Runt-CBFb FRET: inhibitors of human RUNX1 Runt domain binding to CBFb | Q01196+Q13951 | Cerulean-Runt/Venus-CBFb FRET ratio 530/480, 1 h | inhibition, % at 20 µM | 220,000 compounds, 0.46% hits;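 active means inhibition over about 50% at 20 µM in the single-dose screen, limit read from the data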;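 further: 0% = DMSO wells and 100% = excess unlabeled CBFb competitor control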
Target sequence (Q01196 whole entry, looked up, the tested form may be a part): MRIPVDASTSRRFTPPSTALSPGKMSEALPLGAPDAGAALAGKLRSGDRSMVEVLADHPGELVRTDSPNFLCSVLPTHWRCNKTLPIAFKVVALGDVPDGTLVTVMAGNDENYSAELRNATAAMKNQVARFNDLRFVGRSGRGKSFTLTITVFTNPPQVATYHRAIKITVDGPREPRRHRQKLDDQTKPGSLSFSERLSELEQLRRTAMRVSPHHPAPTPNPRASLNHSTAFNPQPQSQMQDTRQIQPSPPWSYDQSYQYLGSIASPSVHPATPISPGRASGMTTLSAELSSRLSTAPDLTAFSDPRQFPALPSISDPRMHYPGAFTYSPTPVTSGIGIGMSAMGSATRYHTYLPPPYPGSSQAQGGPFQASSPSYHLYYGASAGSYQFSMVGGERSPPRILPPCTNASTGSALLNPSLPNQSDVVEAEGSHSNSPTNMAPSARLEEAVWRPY
Target sequence (Q13951 whole entry, looked up, the tested form may be a part): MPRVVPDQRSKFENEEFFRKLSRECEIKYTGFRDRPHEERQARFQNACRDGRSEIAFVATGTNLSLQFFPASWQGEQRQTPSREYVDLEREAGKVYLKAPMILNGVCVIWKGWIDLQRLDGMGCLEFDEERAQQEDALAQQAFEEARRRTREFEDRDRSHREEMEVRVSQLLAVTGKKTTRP
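test system = Cerulean-Runt domain fusion protein, energy donor | probe or stimulus = Venus-CBFb binding partner, 100 nM | incubation = two 1 h room-temperature incubations shielded from light | detection = fluorescence energy transfer, 422 nm excitation, 530/480 nm emission | measure = loss of energy transfer signal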
14-3-3 Bad inh: disrupts binding of bovine 14-3-3 zeta to phospho-Bad peptide. 220,000 compounds, 0.71% hits. P63103. TR-FRET 14-3-3zeta/Dy647-pBad peptide displacement, 1 h. AID 781. inhibition, % at 21.7 µM;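 active means inhibition above about 70%, limit read from the data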;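 further: 0% = full 14-3-3 plus peptide FRET controls and 100% = background without 14-3-3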
Tb hexokinase: blocks Trypanosoma brucei hexokinase 1 activity. recombinant TbHK1, G6PDH-coupled NADH A340. inhibition, % at 10 µM. 220,000 compounds, 0.11% hits. AID 1430;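 active means inhibition of 50% or more in the single-dose primary screen; inactive means inhibition below 50%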
RanGTP-Impb inh: inhibitors of RanGTP-importin-beta interaction, primary screen, biochemical, FRET, CFP-Ran, YFP-importin-beta, homogeneous; cell-free CFP-Ran/YFP-importin-beta FRET ratio; inhibition, % (test concentration not listed); 300,000 compounds, 1.1% hits; AID 2216;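 active means more than half of the replicate wells show a fall in the fluorescence ratio signal beyond about 16%, limit read from the data, passing the limit was not always enough; inconclusive means exactly half of the replicate wells pass the set limit; inactive means fewer than half of replicates pass the limit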;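 further: 0% = DMSO wells and 100% = Ran loaded with GDP instead of GTP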
Runt-SMMHC FRET: blocks binding of human RUNX1 Runt domain to CBFb-SMMHC | Q01196+Q13951 | Cerulean-Runt/Venus-CBFb-SMMHC FRET ratio 530/480, 1 h | inhibition, % at 20 µM | 220,000 compounds, 0.74% hits;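 active means mean inhibition across duplicate retests at 20 µM reaching about 50%, limit read from the data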;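 further: 0% = DMSO wells and 100% = wells with excess untagged CBFb-SMMHC; inhibitors lower the FRET ratio by blocking Runt binding to CBFb-SMMHC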
RUNX1 CBFb TR: disrupts human RUNX1 Runt domain binding to CBFb; shares compounds with Runt-CBFb FRET; TR-FRET RUNX1 Runt domain-CBFb binding; inhibition, % at 20 µM; 480 compounds, 20% hits; in the data active means inhibition above about 40%
* = called active by the depositor; u = inconclusive; x = no result shown.

SMILES	Hck Nef HTS	Runt-CBFb FRET	14-3-3 Bad inh	Tb hexokinase	RanGTP-Impb inh	Runt-SMMHC FRET	RUNX1 CBFb TR
O=C(O)c1cc2ncc(CCO)cn2n1	-28	-6	31	-8	-2	-8	x
Cc1ccc(C2=Nc3ccccc3SC(c3cccc([N+](=O)[O-])c3)C2)cc1 (stereo not given)	4	52*	6	-11	-1	-6	28
CCOc1ccc(-c2ccc(/C=C3/C(=N)N4C(C)=CSC4=NC3=O)o2)c([N+](=O)[O-])c1	18	10	64	-16	-8	-10	x
CCCn1c(=NC(=O)c2c(-c3c(F)cccc3Cl)noc2C)c(C(=O)OCC)cc2c(=O)n3ccccc3nc21	12	72*	1	-14	1	60*	-79
O=C(N=C1SCC(=O)N1c1ccccc1Cl)c1ccccc1	21	-2	-17	2	0	-2	x
COc1cccc2cc(C(=O)N3CCN(C45CC6CC(CC(C6)C4)C5)CC3)c(=O)oc12	-1	60*	-1	-11	53*	90	-4
CC(Sc1ccccc1)C(=O)N1CCN(S(=O)(=O)c2cccc(Br)c2)CC1 (stereo not given)	x	x	x	x	-1	x	x
O=C(NNc1c2ccccc2nc2ccccc12)c1ccc(O)cc1	1	52*	-10	-6	36*	58*	-45
Cc1cc(C)nc(SCNC(=O)c2ccccc2)n1	8	69*	9	-2	-6	18	-14
CC1(C)CC(=O)C2=C(C1)Nc1ccccc1S2	18	5	0	-2	2	-18	x
O=C(CSc1nnc(CNC(=O)c2ccco2)o1)Nc1nc2ccccc2s1	-7	56*	3	8	2	21	64*
CCOC(=O)c1cnc(-n2nc(C)cc2C)nc1Nc1ccc2c(c1)OCO2	x	73*	x	x	x	-2	-8
COc1ccc(S(=O)(=O)NCc2ccco2)cc1NC(=O)c1ccccc1	x	x	x	x	-1	x	x
O=C1/C(=C/c2ccncc2)SC(=S)N1Nc1ccccc1	-28	50*	-13	-11	9	28	50*
CCN1C(=O)[C@@H]2[C@@H](c3ccc(-c4ccc(C(C)=O)cc4)cc3)N3CCCC[C@@]3(C(=O)OC)[C@@H]2C1=O	x	x	x	x	3	x	x
CCCOc1ccc(C(=O)NC2CCSc3ccccc32)cc1 (stereo not given)	x	x	x	x	0	x	x
CCOC(=O)c1c(/N=C/c2cc(C)ccc2O)sc2c1CCN(C)C2	2	50*	-10	-1	56*	60*	0
O=C(CNC(=O)c1cccs1)Nc1ccc2c(c1)OCCO2	x	x	x	x	4	x	x
O=C(CSc1nc2ncc(Cl)cc2[nH]1)Nc1ccccc1-c1ccccc1	x	x	x	x	6	x	x
Cc1ncc(CO)c(/C=N/NC(=O)c2cc(O)c(O)c(O)c2)c1O	-29	57*	-2	-4	8	51*	66*
O=CN/C=C/c1cc(O)ccc1O	-141	65*	0	3	x	59*	-2
Nc1nc(-c2ccc3c(c2)CCO3)cs1	17	19	-6	2	2	0	x
COc1ccccc1CCNC(=O)c1cc(-c2ccccn2)nc2ccc(Br)cc12	-24	1	9	2	0	-10	x
Cc1cccnc1Nc1nc(-c2ccc(O)c(O)c2)cs1	1	65*	2	-6	1	52*	-22
O=C(CNC(=O)c1ccccc1)OCCCOC(=O)CNC(=O)c1ccccc1	x	x	x	x	-2	x	x
SMILES	Hck Nef HTS	Runt-CBFb FRET	14-3-3 Bad inh	Tb hexokinase	RanGTP-Impb inh	Runt-SMMHC FRET	RUNX1 CBFb TR
O=C(O)c1ccc(-n2c(-c3cc(-c4ccco4)[nH]n3)n[nH]c2=S)cc1	-1	53*	15	0	u	53	81*
CC1(C)Cc2c(ccc3ccccc23)C(=O)N1	2	0	-8	0	-1	2	x
Cc1ccc(-c2cc(-c3ccccc3)[nH]c(=S)c2C#N)cc1	1	5	-38	-10	-1	1	x
O=C(Nc1cccc2c1CCCC2)c1ccncc1	-9	1	-5	-1	-1	0	x
N#C/C(=C\c1c(N2CCCCCC2)nc2ccccn2c1=O)C(=O)NCc1ccco1	-3	75*	0	-20	6	-3	22
CCC(=O)c1ccccc1OCCN1CCN(Cc2ccccc2)CC1	23	0	51	-1	4	4	x
COC(=O)Cc1cc(OC)c(OC)cc1S(=O)(=O)N(C)C	23	-2	-16	-3	1	-4	x
O=C(CSc1nccn1Cc1ccccc1)NCc1ccccc1	4	1	-10	-1	-3	0	x
Cc1cc(C(=O)OC(C(=O)Nc2ccc(C)c(Cl)c2)c2ccccc2)c(C)o1 (stereo not given)	0	65*	-4	2	-1	10	-11
CN1c2ccsc2C(O)=C(C(=S)Nc2ccc(F)c(Cl)c2)S1(=O)=O	4	85*	10	-29	124*	x	-14
CS(=O)(=O)c1sc2nc(-c3cccs3)cc(-c3ccccc3)c2c1N	0	54*	44	-20	-2	85*	17
Cc1cnc([N+](=O)[O-])n1CCOC(=O)NC(=O)c1ccc(F)cc1	23	1	-7	-8	2	-3	x
O=C(COc1ccccc1)NNc1c2ccccc2nc2ccccc12	1	58*	-15	1	5	81*	-1
COC(=O)c1cc(=O)nc2sc(-c3ccc(F)cc3)nn12	-1	52*	19	-2	0	5	22
O=C(O)C[C@@H]1C(=O)O[C@@H]2C(COC(=O)c3cc(O)c(O)c(O)c3)O[C@@H](OC(=O)c3cc(O)c(O)c(O)c3)[C@@H](OC(=O)c3cc(O)c(O)c4c3[C@H]1[C@H](O)C(=O)O4)[C@H]2OC(=O)c1cc(O)c(O)c(O)c1 (stereo not given in full)	102*	51*	81*	-8	x	4	49*
Cc1[nH]c2ccccc2c1SCC(=O)O	-7	70*	-4	6	-4	-9	-28
Cc1cc([N+](=O)[O-])ccc1NC(=O)C(C)N1CCN(c2ccccn2)CC1 (stereo not given)	18	-1	1	0	5	2	x
CCOC(=O)CC(NS(=O)(=O)c1ccc2[nH]c(=O)sc2c1)c1ccc(C)cc1 (stereo not given)	x	x	x	x	-1	x	x
CC(C)Cc1csc(NC(=O)c2ccccc2Cl)c1C(=O)O	1	105*	-8	13	-4	-9	3

Assay outcomes (PubChem)
